We go through 11 compounds from PubChem BioAssay.

As usually defined, the inhibition is the drop in the measured response relative to a control, in per cent.

The nature of test [1]: inhibitors of TNFa-induced NFkB p65 translocation, primary screen, imaging, HUVEC, MLSMR starter and 10KST1 sets (AID 438;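 active = inhibition above 20% together with a positive visual image hit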;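 also: compound added about 3h40 before a 20 min TNFalpha stimulation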;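 as to inhibition: signal is the nuclear over cytoplasmic p65 intensity ratio per well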). As to conditions: HUVEC TNFa-induced p65 nuclear translocation; cell count: measured here: nuclei count (cytotoxicity indicator), at 2.08 µM; inhibition: at 2 µM, stronger effect = higher value, 0% TNFa-plus-vehicle, 100% no-TNFa wells.
Test [2] can be described thus: endothelial E-selectin expression blockers – imaging, HUVEC, immunofluorescence, MLSMR starter and 10KST1 sets, primary screen (AID 487;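 active = visually confirmed hit in the image check and inhibition above 20%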;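 as to inhibition: signal is fraction of cell area covered by stained E-selectin grains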;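 as to nuclei count: 100% = median nuclei count of all wells on the same plate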). As to conditions: HUVEC TNFalpha-induced E-selectin immunofluorescence imaging, at 2 µM; inhibition: stronger effect = higher value; nuclei count: measured here: cell number, toxicity.
Test [3] in a line: Primary imaging screen for DUSP6 inhibitors that restore phospho-Erk in transfected HeLa cells, chemical complementation (AID 609;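 active = compounds giving at least 50% inhibition in the cell-based MKP-3 phosphatase rescue imaging test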;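 as to inhibition: phospho-Erk level distribution per well compared with pooled transfected vehicle control wells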). As to conditions: HeLa MKP-3 transfected, phospho-Erk imaging KS statistic, at 10 µM, cells stimulated with TPA for 15 min.
Test [4] concerns the target Dual specificity protein phosphatase 6 (Homo sapiens) (UniProt Q16828). The test is described as above. The note with it: HeLa MKP-3 transfected, phospho-Erk imaging KS statistic; at 10 µM; stronger effect = higher value; cells stimulated with TPA for 15 min.
Test [5] deals with Voltage-gated potassium channel subunit beta-2 (Rattus norvegicus) (UniProt P62483). Put plainly: inhibitors of rat Kvbeta2 reductase activity – biochemical, NADPH fluorescence, primary screen (AID 622;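 active = fluorescence slope higher than the sample average by over 3 SD, cut at about -0.22 in these data, passing the limit was not always enough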;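 also: slope of raw intensity against log time taken from 70 to 1610 s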). As to conditions: recombinant KvBeta, 4-cyanobenzaldehyde reduction, at 10 µM, stronger effect = higher value.
Test [6] shares this target. Put plainly: enhancers of rat Kvbeta2 NADPH turnover – biochemical, NADPH fluorescence, primary screen (AID 623).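 Also: fluorescence intensity change per second fitted from 20 to 320 s.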 As to conditions: Recombinant KvBeta, NADPH fluorescence decrease slope, 10 min; at 10 µM; stronger effect = lower value.
The target in test [7] is Alpha-2C adrenergic receptor (Homo sapiens) (UniProt P18825). Put plainly: compounds altering alpha2C-coupled GIRK flux – cell-based, HEK293 alpha2C/GIRK1/2, thallium flux, primary screen (AID 624;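 active = fluorescence slope after compound addition differing from the mean of all screened samples at 99.7% confidence, in either direction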;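 also: slope of fluorescence ratio to pre-addition baseline per second over 15 to 24 s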). The note with it: thallium flux BTC fluorescence, at 10 µM, actives lie on both sides.
Test [8] in a line: inhibitors of larval lipid processing in zebrafish, primary screen, whole organism, PED6 fluorescence, gall bladder and intestine (AID 686;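 active = a full or partial loss of lipid-probe fluorescence in the fish gall bladder, intestine or both, judged by eye; inactive = no fluorescence loss, or compound toxic to the fish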;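 also: larvae 5 to 7 days old with five fish per well; signal comes from phospholipase A2 cleavage of quenched PED6 carried via bile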). The note with it: Zebrafish larvae PED6 lipid processing, fluorescence scoring; screened at 20 µM (by protocol). The method in brief:
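Incubation: overnight exposure of larvae to compound plus PED6 / Test system: live zebrafish larvae aged 5-7 days, whole organism / Amount: 5 larvae per well / Read-out basis: visual per-well fluorescence inhibition score / Signal: visual fluorescence microscopy scoring of gall bladder, gut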

A short description of test [9]: loss of swimming-algae plug formation – whole organism, Chlamydomonas reinhardtii, WT vs cilia-less mutant, absorbance, 96-well, primary screen (AID 463189;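 active = inhibition at or above 50% relative to wild type and mutant plate controls; inactive = inhibition below 50%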;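 also: 0% = wild type cc124 cells in DMSO and 100% = ciliumless bld1 mutant cells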). As to conditions: Chlamydomonas reinhardtii gravitaxis, OD600 absorbance, 2 days; at 10 µM; stronger effect = higher value.
Where [10] appears, read: measured here: cell density z-score.
Setting [11] is: measured here: nuclear c-Myc green intensity z-score.
[12] abbreviates: measured here: nuclear pErk red intensity z-score, stronger effect = higher value.

Active and inactive are the calls of the source.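 The calls were made as follows, unless noted: active = NADPH fluorescence slope more negative than the mean of all samples by about 3 SD, 99.7% confidence; inactive = the rest.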

Alpha-2C adrenergic receptor (Homo sapiens), sequence (P18825 whole entry, looked up): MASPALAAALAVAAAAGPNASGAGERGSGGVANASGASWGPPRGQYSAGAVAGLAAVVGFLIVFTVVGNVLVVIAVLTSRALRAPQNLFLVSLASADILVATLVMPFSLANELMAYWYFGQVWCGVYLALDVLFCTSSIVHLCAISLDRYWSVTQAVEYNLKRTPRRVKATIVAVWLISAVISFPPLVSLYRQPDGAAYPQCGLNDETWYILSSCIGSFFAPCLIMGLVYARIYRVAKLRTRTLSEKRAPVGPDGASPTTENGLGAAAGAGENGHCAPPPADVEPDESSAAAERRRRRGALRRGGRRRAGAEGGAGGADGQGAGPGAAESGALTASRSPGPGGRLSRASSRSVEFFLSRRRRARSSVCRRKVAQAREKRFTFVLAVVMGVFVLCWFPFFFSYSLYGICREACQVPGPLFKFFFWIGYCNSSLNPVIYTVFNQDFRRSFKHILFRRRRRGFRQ
Voltage-gated potassium channel subunit beta-2 (Rattus norvegicus), sequence (P62483 whole entry, looked up): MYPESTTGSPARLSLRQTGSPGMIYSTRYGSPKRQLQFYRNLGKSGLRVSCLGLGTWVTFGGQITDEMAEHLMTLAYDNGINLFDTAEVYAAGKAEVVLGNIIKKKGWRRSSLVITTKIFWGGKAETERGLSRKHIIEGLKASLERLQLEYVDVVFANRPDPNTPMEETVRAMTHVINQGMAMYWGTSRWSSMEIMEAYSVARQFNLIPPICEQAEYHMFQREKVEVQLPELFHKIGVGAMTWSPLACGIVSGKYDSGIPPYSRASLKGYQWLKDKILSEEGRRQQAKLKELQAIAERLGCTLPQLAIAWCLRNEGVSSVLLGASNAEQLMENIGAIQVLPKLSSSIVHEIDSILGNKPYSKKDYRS
Dual specificity protein phosphatase 6 (Homo sapiens), sequence (Q16828 whole entry, looked up): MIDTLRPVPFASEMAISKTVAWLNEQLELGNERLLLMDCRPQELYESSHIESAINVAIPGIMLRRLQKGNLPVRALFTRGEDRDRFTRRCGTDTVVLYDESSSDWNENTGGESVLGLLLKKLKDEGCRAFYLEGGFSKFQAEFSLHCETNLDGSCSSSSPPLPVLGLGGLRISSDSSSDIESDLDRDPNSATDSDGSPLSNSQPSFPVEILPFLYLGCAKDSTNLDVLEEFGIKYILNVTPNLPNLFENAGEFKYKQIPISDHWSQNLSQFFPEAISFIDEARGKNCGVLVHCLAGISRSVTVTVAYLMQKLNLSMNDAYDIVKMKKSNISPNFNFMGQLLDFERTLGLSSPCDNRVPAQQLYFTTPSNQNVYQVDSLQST

For the compound `CC(Sc1nc(N2CCCCC2)c2c(c1C#N)CCCC2)C(=O)O` (stereo not drawn), the cell count in [1] was found to be 624. The inhibition in test [1] is 4.5% (inactive); in test [2], -96.1% (inactive); in test [4], 9.82% (inactive); in [9], -8.39% (inactive). The nuclei count in [2] stood at 161%. The z-score is -0.692 in test [3] (setting [10]), 0.635 in test [3] (setting [11]) and -1.09 in test [3] (setting [12]). For the same compound, the fluorescence slope in test [5] was -0.301 (inactive). Besides, the NADPH fluorescence slope in test [6] is 1.2e-06 (inactive). Also, in test [7], the slope is 0.00467 (inactive). Also, the compound was classed as inactive in test [8].

`COc1ccc(C(=O)C(CN2CCCC2)c2ccccc2)cc1` (stereo not drawn): the cell count in test [1] was 653. Besides, the inhibition in test [1] was -4.3% (inactive); in [2], 0.2% (inactive); in test [4] it was 1.75% (inactive); in test [9], 5.7% (inactive). Moreover, the nuclei count in test [2] was determined as 178%. Also, the z-score was -0.885 in [3] (setting [10]), 0.507 in test [3] (setting [11]) and 1.21 in test [3] (setting [12]). Also, the fluorescence slope in test [5] was -0.521 (inactive). Besides, the NADPH fluorescence slope in test [6] is -8.7e-05 (inactive). In addition, the slope in test [7] is 0.00506 (inactive). Moreover, in [8], the compound was called inactive.

Regarding `COc1cc(C)nc(Oc2ccc(OCCOc3ccc(C)cc3)nn2)n1`, the cell count in [1] is 440. For the same compound, the inhibition was -2.4% (inactive) in test [1], -191% (inactive) in test [2], 2.46% (inactive) in test [4] and 3.2% (inactive) in test [9]. Further, the nuclei count in test [2] came out at 163%. In addition, the z-score is 0.149 in [3] (setting [10]), -0.102 in test [3] (setting [11]) and 0.972 in test [3] (setting [12]). Also, in [5], the fluorescence slope is -0.415 (inactive). Besides, the NADPH fluorescence slope in test [6] is -3.1e-05 (inactive). The slope in test [7] is 0.00505 (inactive). In test [8], the outcome was inactive.

`C=C(Br)Cn1c(CCCC)nc2ccccc21`: the cell count in [1] was 496. Besides, the inhibition in [1] was -6.3% (inactive); in [2], -117% (inactive); in test [4], 3.56% (inactive); in test [9] it was 35.5% (inactive). The nuclei count in test [2] stood at 145%. Moreover, the values for the z-score in [3] (setting [10]), in test [3] (setting [11]) and in test [3] (setting [12]) were 0.895, -1.74 and -1.25, respectively. The fluorescence slope in [5] is -0.492 (inactive). In test [6], the NADPH fluorescence slope is -0.000115 (inactive). Besides, the slope in [7] is 0.00483 (inactive). For the same compound, the outcome in test [8] was inactive.

For the compound `O/N=C(\c1ccc2c(c1)OCCO2)C1CCCCC1`, the cell count in test [1] was 483. Besides, the inhibition in [1] was -8.4% (inactive); in [2], 0.8% (inactive); in [4], -1.98% (inactive); in test [9] it was 124% (active). Moreover, the nuclei count in test [2] came to 88.1%. In addition, the z-score is -0.525 in test [3] (setting [10]), -0.257 in [3] (setting [11]) and 1.15 in test [3] (setting [12]). Besides, in test [5], the fluorescence slope was -0.497 (inactive). For the same compound, the NADPH fluorescence slope in test [6] is -3.9e-05 (inactive). The slope in test [7] is 0.00548 (inactive). Besides, the compound was classed as inactive in test [8].

On to `COc1ccc(OC)c2c1CCC2=O`, for which, in test [1], the cell count amounted to 434. Also, the inhibition in [1] is -0.5% (inactive); in test [2], 3.9% (inactive); in [4], -1.12% (inactive); in test [9], 9.78% (inactive). Also, in test [2], the nuclei count worked out at 102%. The z-score in test [3] (setting [10]) was -0.357; in [3] (setting [11]), -1.08; in [3] (setting [12]), -0.0279. Also, in test [5], the fluorescence slope is -0.0756 (inactive). For the same compound, the NADPH fluorescence slope in test [6] was 8.5e-06 (inactive). Also, in test [7], the slope was 0.00599 (inactive). Further, the compound was classed as inactive in test [8].

`CCCc1[nH]n(-c2nc3ccccc3s2)c(=O)c1C=NCCN1CCOCC1`: the cell count in [1] was determined as 538. The inhibition is 1.3% (inactive) in test [1], -110% (inactive) in test [2], 7.93% (inactive) in [4] and 19.8% (inactive) in test [9]. Besides, the nuclei count in test [2] stood at 123%. Besides, the z-score in [3] (setting [10]) was -0.895; in [3] (setting [11]), 0.406; in test [3] (setting [12]), -1.01. The fluorescence slope in [5] was -0.474 (inactive). Moreover, the NADPH fluorescence slope in test [6] is -4e-05 (inactive). Besides, in test [7], the slope was 0.00553 (inactive). Further, in test [8], the compound was classed as inactive.

With `CCCCOc1cccc(-c2nnc(N)s2)c1`, in [1], the cell count is 629. Besides, the inhibition in test [1] was -13.6% (inactive); in [2] it was 29.1% (inactive); in test [4], -13.3% (inactive); in [9] it was -2.21% (inactive). This compound came in with a nuclei count in [2] of 161%. In addition, the results for the z-score in test [3] (setting [10]), in [3] (setting [11]) and in test [3] (setting [12]) were -0.391, 0.503 and -0.82, respectively. Moreover, the fluorescence slope in [5] was -0.395 (inactive). In [6], the NADPH fluorescence slope was -4.2e-05 (inactive). In test [7], the slope was 0.00766 (inactive). Moreover, the call in test [8] was inactive.

Turning to `Cc1nc(N2CCOCC2)c(C#N)c2c1COC(C)(C)C2`, in test [1], the cell count turned out to be 582. Moreover, the inhibition in [1] is -0.2% (inactive); in [2] it was -43.9% (inactive); in test [4], 3.66% (inactive); in test [9], -6.08% (inactive). In addition, in [2], the nuclei count is 99.8%. Besides, the z-score in test [3] (setting [10]) is -1.02; in [3] (setting [11]), 1; in [3] (setting [12]), -1.11. Moreover, the fluorescence slope in test [5] was -0.521 (inactive). Also, in [6], the NADPH fluorescence slope is -4.3e-05 (inactive). The slope in test [7] was 0.00501 (inactive). In test [8], the call was inactive.

For the compound `COc1ccc2c(=O)c(-c3nc(C)cs3)coc2c1`, the cell count in [1] is 559. Besides, the inhibition was -18.2% (inactive) in test [1], -220% (inactive) in [2], 1.98% (inactive) in test [4] and 1.43% (inactive) in test [9]. In addition, the nuclei count in test [2] came to 141%. Also, the results for the z-score in test [3] (setting [10]), in test [3] (setting [11]) and in test [3] (setting [12]) were 1.07, 0.0883 and 0.691, respectively. Also, in [5], the fluorescence slope was -0.543 (inactive). In test [6], the NADPH fluorescence slope was -3.8e-05 (inactive). Further, the slope in [7] was 0.0045 (inactive). The compound was called inactive in [8].

Take `COc1cc(/C=N/O)ccc1OCc1ccc(C(=O)O)cc1`: the cell count in test [1] worked out at 587. The inhibition in test [1] was -21.9% (inactive); in test [2] it was -51.1% (inactive); in test [4] it was -0.608% (inactive); in [9] it was -7.38% (inactive). The compound further displayed a nuclei count in test [2] of 154%. Moreover, the z-score in [3] (setting [10]) was -1.09; in [3] (setting [11]), 0.882; in [3] (setting [12]), 0.52. Moreover, in [5], the fluorescence slope was -0.357 (inactive). The NADPH fluorescence slope in test [6] was -5.9e-05 (inactive). In addition, the slope in test [7] was 0.00492 (inactive). Also, in test [8], the result was inactive.
